Substitutions are numbered along the chain they refer to.
What was measured:
[1] = Drug concentration in male Wistar Han rat at 10 mg/kg, po measured after 24 hrs by LC/MS analysis; format: ADME, organism-based; settings: in vivo, read-out: Drug uptake
Summary of the method: (§1)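 Overnight-fasted male Wistar Han rats or Beagle dogs, two animals per group, 24 h study. IV in 60% PEG200 (rat 2 mg/kg, dog 1 mg/kg). PO in 10% Tween (rat 10 mg/kg, dog 5 mg/kg). Blood sampled up to 24 h, plasma separated by centrifugation, and drug measured by LC/MS. MRT reported for the IV route.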

[2] = Half-life in male Wistar Han rats at 2 mg/kg, iv administered post overnight fasting measured upto 24 hrs by LC-MS/MS analysis; format: ADME, organism-based; settings: rat, in vivo; summary of the method: as §1
[3] = Clearance in male Wistar Han rats at 2 mg/kg, iv administered post overnight fasting measured upto 24 hrs by LC-MS/MS analysis; format: ADME, organism-based; settings: rat, in vivo; summary of the method: as §1
[4] = Oral bioavailability in male Wistar Han rat at 10 mg/kg post overnight fasting measured upto 24 hrs by LC-MS/MS analysis; format: ADME, organism-based; settings: in vivo; summary of the method: as §1
[5] = AUC in male Wistar Han rats at 10 mg/kg, po administered post overnight fasting measured upto 24 hrs by LC-MS/MS analysis; format: ADME, organism-based; design: route oral, dose 10 mg/kg, time <=24; settings: rat, in vivo; summary of the method: as §1
[6] = Cmax in male Wistar Han rats at 10 mg/kg, po administered post overnight fasting measured upto 24 hrs by LC-MS/MS analysis; format: ADME, organism-based; design: route oral, dose 10 mg/kg, time <=24; settings: rat, in vivo; summary of the method: as §1
Huh-7 [7] = assay: Inhibition of NS5A in Hepatitis C virus subtype 2b infected in human HuH7 cells assessed as reduction in viral replication by luciferase reporter gene assay; format: cell-based
Summary of the method: (§2)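 Transient replicon assay with GT1a-H77, GT1b-Con1 or chimeric replicons, electroporated into a Huh7-derived cell line. Percent inhibition of replication, read as a drop in luciferase signal, was calculated at each concentration to give EC90. Values are means of at least two experiments.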

[8] = Selectivity ratio of EC90 for inhibition of NS5A in Hepatitis C virus subtype 4a infected in human HuH7 cells assessed as reduction in viral to EC90 for inhibition of NS5A in Hepatitis C virus subtype 1a; format: cell-based
Summary of the method: (§3)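 Fold shift calculated against the GT1a EC90, using EC90 values from the luciferase replicon assay in Huh7-derived cells.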

[9] = test system: Nonstructural protein 5A (Hepatitis C virus), Q5L478 [UNDEFINED MUTATION]; assay: Inhibition of NS5A L31V mutant in Hepatitis C virus subtype 1b
Summary of the method: (§4)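 NS5A resistance variants engineered into GT1a-H77 or GT1b-Con1 replicons. Each variant replicon is transfected transiently by electroporation into a Huh7-derived cell line. Percent inhibition is taken from the drop in luciferase signal at each compound concentration, and EC90 is calculated from these. Values are means of at least two experiments.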

[10] = Selectivity ratio of EC90 for inhibition of NS5A Y93H mutant in Hepatitis C virus subtype 1a infected in human HuH7 cells assessed as reduction in viral to EC90 for inhibition of NS5A in Hepatitis C virus subtype 1a; format: cell-based
Summary of the method: (§5)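 Fold shift is calculated against the GT1a EC90. The variant EC90 comes from a transient replicon assay: the NS5A variant is introduced into a GT1a-H77 or GT1b-Con1 replicon and electroporated into Huh7-derived cells. The read-out is reduced luciferase signal. EC90s are means of at least two experiments.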

[11] = test system: Hepatitis C virus subtype 1a; assay: Selectivity ratio of EC90 for inhibition of NS5A Y93N mutant in Hepatitis C virus subtype 1a to EC90 for Selectivity ratio of EC90 for inhibition of NS5A in Hepatitis C virus subtype 1a; summary of the method: as §5
[12] = Selectivity ratio of EC90 for inhibition of NS5A in Hepatitis C virus subtype 2b infected in human HuH7 cells assessed as reduction in viral to EC90 for inhibition of NS5A in Hepatitis C virus subtype 1a; format: cell-based
[13] = test system: Hepatitis C virus subtype 1a; assay: Selectivity ratio of EC90 for inhibition of NS5A Q30D mutant in Hepatitis C virus subtype 1a to EC90 for Selectivity ratio of EC90 for inhibition of NS5A in Hepatitis C virus subtype 1a; summary of the method: as §5
[14] = Selectivity ratio of EC90 for inhibition of NS5A in Hepatitis C virus subtype 3a infected in human HuH7 cells assessed as reduction in viral to EC90 for inhibition of NS5A in Hepatitis C virus subtype 1a; format: cell-based
Huh-7 [15] = assay: Inhibition of NS5A in Hepatitis C virus subtype 4a infected in human HuH7 cells assessed as reduction in viral replication by luciferase reporter gene assay; format: cell-based; summary of the method: as §2
[16] = Selectivity ratio of EC90 for inhibition of NS5A L31V mutant in Hepatitis C virus subtype 1a infected in human HuH7 cells assessed as reduction in viral to EC90 for inhibition of NS5A in Hepatitis C virus subtype 1a; format: cell-based; summary of the method: as §5
[17] = test system: Nonstructural protein 5A (Hepatitis C virus), Q5L478 [UNDEFINED MUTATION]; assay: Inhibition of NS5A L31V mutant in Hepatitis C virus subtype 1a infected in human HuH7 cells assessed as reduction in viral replication by luciferase reporter gene assay; format: cell-based; settings: Huh-7; summary of the method: as §4
[18] = test system: Hepatitis C virus subtype 1a; assay: Selectivity ratio of EC90 for inhibition of NS5A Q30R mutant in Hepatitis C virus subtype 1a to EC90 for Selectivity ratio of EC90 for inhibition of NS5A in Hepatitis C virus subtype 1a; summary of the method: as §5
[19] = test system: T1, Nonstructural protein 5A (Hepatitis C virus), Q5L478 [Y93N]; assay: Inhibition of NS5A Y93N mutant in Hepatitis C virus subtype 1a; summary of the method: as §4
T1 sequence (whole entry): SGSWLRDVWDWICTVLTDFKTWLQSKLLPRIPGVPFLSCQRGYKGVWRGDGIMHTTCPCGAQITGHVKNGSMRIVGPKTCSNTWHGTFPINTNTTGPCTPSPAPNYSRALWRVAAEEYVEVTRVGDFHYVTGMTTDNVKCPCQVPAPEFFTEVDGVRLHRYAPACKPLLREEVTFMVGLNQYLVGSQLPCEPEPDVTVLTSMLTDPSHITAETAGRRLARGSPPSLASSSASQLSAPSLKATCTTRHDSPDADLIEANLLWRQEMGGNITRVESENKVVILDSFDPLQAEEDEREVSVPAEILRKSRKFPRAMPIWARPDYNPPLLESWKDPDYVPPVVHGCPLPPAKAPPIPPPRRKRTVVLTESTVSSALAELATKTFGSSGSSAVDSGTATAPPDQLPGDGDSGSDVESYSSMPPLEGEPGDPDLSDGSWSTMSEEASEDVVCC

[20] = test system: T2, Nonstructural protein 5A (Hepatitis C virus), Q5L478 [Y93H]; assay: Inhibition of NS5A Y93H mutant in Hepatitis C virus subtype 1b; summary of the method: as §4
T2 sequence (whole entry): T1 sequence (whole entry) with N93H

[21] = test system: T2, Nonstructural protein 5A (Hepatitis C virus), Q5L478 [Y93H]; assay: Inhibition of NS5A Y93H mutant in Hepatitis C virus subtype 1a infected in human HuH7 cells assessed as reduction in viral replication by luciferase reporter gene assay; format: cell-based; settings: Huh-7; summary of the method: as §4
[22] = test system: Hepatitis C virus subtype 1a; assay: Inhibition of NS5A Q30D mutant in Hepatitis C virus subtype 1a; summary of the method: as §4
Huh-7 [23] = assay: Inhibition of NS5A in Hepatitis C virus subtype 3a infected in human HuH7 cells assessed as reduction in viral replication by luciferase reporter gene assay; format: cell-based; summary of the method: as §2
[24] = test system: Nonstructural protein 5A (Hepatitis C virus), Q5L478 [UNDEFINED MUTATION]; assay: Inhibition of NS5A Q30R mutant in Hepatitis C virus subtype 1a; summary of the method: as §4
[25] = Selectivity ratio of EC90 for inhibition of NS5A in Hepatitis C virus subtype 1b infected in human HuH7 cells assessed as reduction in viral to EC90 for inhibition of NS5A in Hepatitis C virus subtype 1a; format: cell-based; summary of the method: as §3
[26] = Selectivity ratio of EC90 for inhibition of NS5A Y93H mutant in Hepatitis C virus subtype 1b to EC90 for Selectivity ratio of EC90 for inhibition of NS5A in Hepatitis C virus subtype 1a; summary of the method: as §5
[27] = Selectivity ratio of EC90 for inhibition of NS5A L31V mutant in Hepatitis C virus subtype 1b to EC90 for Selectivity ratio of EC90 for inhibition of NS5A in Hepatitis C virus subtype 1a; summary of the method: as §5
Huh-7 [28] = assay: Inhibition of NS5A in Hepatitis C virus subtype 1a infected in human HuH7 cells assessed as reduction in viral replication by luciferase reporter gene assay; format: cell-based; summary of the method: as §2
Huh-7 [29] = assay: Inhibition of NS5A in Hepatitis C virus subtype 1b infected in human HuH7 cells assessed as reduction in viral replication by luciferase reporter gene assay; format: cell-based; summary of the method: as §2
Huh-7 [30] = assay: Inhibition of NS5A in Hepatitis C virus subtype 2a infected in human HuH7 cells assessed as reduction in viral replication by luciferase reporter gene assay; format: cell-based; summary of the method: as §2

Structure (SMILES) | concentration at 24 h [1] [nM] | half-life [2] [min] | clearance [3] [mL/min/kg] | bioavailability [4] [%] | AUC at 24 h [5] [µM·h] | Cmax [6] [nM] | EC90 (Huh-7 [7]) [nM] | Selectivity ratio [8] | Selectivity ratio [10] | Selectivity ratio [12] | Selectivity ratio [14] | EC90 (Huh-7 [15]) [pM] | Selectivity ratio [16] | EC90 [17] [nM] | EC90 [21] [nM] | EC90 (Huh-7 [23]) [nM] | Selectivity ratio [25] | EC90 (Huh-7 [28]) [pM] | EC90 (Huh-7 [29]) [pM] | also measured
COC(=O)N[C@H](C(=O)N1CCC[C@H]1c1ncc(-c2cc(F)c3c(c2)OC(c2ccc4c(c2)OCCC4)n2c-3cc3cc(-c4cnc([C@@H]5CCCN5C(=O)[C@@H](NC(=O)OC)C(C)C)[nH]4)ccc32)[nH]1)C(C)C.O=C(O)C(F)(F)F.O=C(O)C(F)(F)F (stereo partly specified) | 17 | 348 | 8 | 5 | 1.35 | 86 |  |  |  |  |  |  |  |  |  |  |  |  |  | 
COC(=O)N[C@H](C(=O)N1CCC[C@H]1c1ncc(-c2cc(F)c3c(c2)OC(c2ccc4c(c2)OCCC42CC2)n2c-3cc3cc(-c4cnc([C@@H]5CCCN5C(=O)[C@@H](NC(=O)OC)C(C)C)[nH]4)ccc32)[nH]1)C(C)C.O=C(O)C(F)(F)F.O=C(O)C(F)(F)F (stereo partly specified) | 1 | 510 | 15 | 2 | 0.24 | 29 | 0.2 | 1 | 20 | 40 | 2 | 6 | 1 | 0.006 | 0.1 | 0.01 | 1 | 3 | 4 | EC90 [9]: 5 pM; Selectivity ratio [11]: 300; Selectivity ratio [13]: 400; Selectivity ratio [18]: 10; EC90 [19]: 0.9 nM; EC90 [20]: 0.02 nM; EC90 [22]: 1.2 nM; EC90 [24]: 0.03 nM; Selectivity ratio [26]: 7; Selectivity ratio [27]: 2
COC(=O)N[C@H](C(=O)N1CCC[C@H]1c1ncc(-c2ccc3c(c2)OC(c2ccc(-c4ccccc4)cc2)n2c-3cc3cc(-c4cnc([C@@H]5CCCN5C(=O)[C@@H](NC(=O)OC)C(C)C)[nH]4)ccc32)[nH]1)C(C)C (mixture of isomers) |  |  |  |  |  |  | 2.6 |  |  |  |  | < 20 |  | < 2 | 4.6 | < 0.2 |  | < 20 | < 20 | EC90 (Huh-7 [30]): < 200 pM
COC(=O)N[C@H](C(=O)N1CCC[C@H]1c1ncc(-c2cc(F)c3c(c2)OC(c2ccc4c(c2)OCC[C@H]4C)n2c-3cc3cc(-c4cnc([C@@H]5CCCN5C(=O)[C@@H](NC(=O)OC)C(C)C)[nH]4)ccc32)[nH]1)C(C)C (stereo partly specified) |  |  |  |  |  |  | 0.2 | 1 | 50 | 50 | 2 | 3 | 2 | 0.007 | 0.2 | 0.006 | 1 | 4 | 2 | 
COC(=O)N[C@H](C(=O)N1CCC[C@H]1c1ncc(-c2ccc3c(c2)OC(c2cccc(-c4ccccc4)c2)n2c-3cc3cc(-c4cnc([C@@H]5CCCN5C(=O)[C@@H](NC(=O)OC)C(C)C)[nH]4)ccc32)[nH]1)C(C)C (mixture of isomers) |  |  |  |  |  |  | 3.8 |  |  |  |  | 20 |  | 1 | 21 | 0.3 |  | 5 | 6 | EC90 (Huh-7 [30]): 4 pM
COC(=O)N[C@H](C(=O)N1CCC[C@H]1c1ncc(-c2cc(F)c3c(c2)OC(c2ccc4c(c2)OCC[C@@H]4C)n2c-3cc3cc(-c4cnc([C@@H]5CCCN5C(=O)[C@@H](NC(=O)OC)C(C)C)[nH]4)ccc32)[nH]1)C(C)C (stereo partly specified) |  |  |  |  |  |  | 0.2 | 1 | 50 | 50 | 3 | 3 | 3 | 0.01 | 0.2 | 0.01 | 1 | 4 | 2 | 
COC(=O)N[C@H](C(=O)N1CCC[C@H]1c1ncc(-c2cc(F)c3c(c2)OC(c2ccc4c(c2)OC(C)(C)C4)n2c-3cc3cc(-c4cnc([C@@H]5CCCN5C(=O)[C@@H](NC(=O)OC)C(C)C)[nH]4)ccc32)[nH]1)C(C)C.O=C(O)C(F)(F)F.O=C(O)C(F)(F)F (stereo partly specified) | 9 | 504 | 7 | 3 | 0.71 | 58 | 0.5 | 1 | 67 | 167 | 2 | 3 | 7 | 0.02 | 0.2 | 0.005 | 1 | 3 | 4 | 
